Active and inactive are the calls of the source. The rule behind the calls is not given here.
What was measured:
BaF3 [1] = experiment: Antileukemic activity against mouse BA/F3 cells harboring NRAS-G12D mutant/luciferase allografted in immunodeficient mouse at 8 mg/kg/day, po qd administered on day 6 post implantation measured on day 20 post implantation by bioluminescence imaging method; assay type: functional, organism-based
Method in brief: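 Immunodeficient mice injected via tail vein with Ba/F3-NRAS-G12D/Luc cells, dosed orally once daily (8 or 15 mg/kg/day) or vehicle for 3 weeks, n=4 per cohort; bioluminescence imaged every two days after luciferin 150 mg/kg, quantified by bio-photonic analysis.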

[2] = Metabolic stability in rat liver microsomes assessed as compound remaining at 1 uM after 30 mins; assay type: ADME, microsome; conditions: read-out: Stability
[3] = Metabolic stability in mouse liver microsomes assessed as compound remaining at 1 uM after 30 mins; assay type: ADME, microsome; conditions: read-out: Stability
[4] = Metabolic stability in dog liver microsomes assessed as compound remaining at 1 uM after 30 mins; assay type: ADME, Canis lupus familiaris, microsome; conditions: read-out: Stability
CYP2D6 = CYP2D6 (Homo sapiens, UniProt P10635); experiment: Inhibition of CYP2D6 (unknown origin) assessed as activity remaining at 10 uM relative to control; assay type: ADME; conditions: read-out: Activity
[5] = target: T1, Mitogen-activated protein kinase kinase kinase kinase 2 (Homo sapiens, UniProt Q12851); experiment: Inhibition of GCK (unknown origin) by radiometric biochemical kinase assay
T1 sequence (Q12851 whole entry): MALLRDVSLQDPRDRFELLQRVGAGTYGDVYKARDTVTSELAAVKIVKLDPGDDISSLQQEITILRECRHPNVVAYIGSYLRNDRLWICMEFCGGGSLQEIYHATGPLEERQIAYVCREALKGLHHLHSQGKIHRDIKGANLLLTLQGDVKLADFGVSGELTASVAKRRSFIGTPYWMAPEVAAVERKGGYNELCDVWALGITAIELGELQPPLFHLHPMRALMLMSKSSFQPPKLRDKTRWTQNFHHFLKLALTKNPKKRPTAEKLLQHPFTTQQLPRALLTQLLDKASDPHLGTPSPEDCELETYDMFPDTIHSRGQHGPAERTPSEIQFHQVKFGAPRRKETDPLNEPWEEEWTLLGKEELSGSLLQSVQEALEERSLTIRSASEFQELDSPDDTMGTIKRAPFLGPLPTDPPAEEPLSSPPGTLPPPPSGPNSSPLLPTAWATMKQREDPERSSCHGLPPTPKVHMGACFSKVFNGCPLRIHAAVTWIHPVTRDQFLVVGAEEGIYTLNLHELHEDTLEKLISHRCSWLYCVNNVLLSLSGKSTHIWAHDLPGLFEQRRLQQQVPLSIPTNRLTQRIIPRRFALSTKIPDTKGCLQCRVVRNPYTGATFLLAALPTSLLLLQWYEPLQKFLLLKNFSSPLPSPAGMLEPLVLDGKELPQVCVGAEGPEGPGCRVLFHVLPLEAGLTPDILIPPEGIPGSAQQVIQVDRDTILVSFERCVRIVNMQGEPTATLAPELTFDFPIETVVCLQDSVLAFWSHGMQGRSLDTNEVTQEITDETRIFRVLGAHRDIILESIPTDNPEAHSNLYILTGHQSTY

[6] = Growth inhibition of parental human U937 cells after 72 hrs by celltiter-glo assay; assay type: cell-based, U-937
OCI-AML-3 [7] = experiment: Inhibition of anchorage-independent cell growth in human OCI-AML3 cells harboring NRAS Q61L mutant assessed as reduction in colony size at 0.1 to 1 uM after 14 days by iodonitrotetrazolium chloride staining-based soft agar assay; assay type: functional
Method in brief: (§1)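 OCI-AML3 cells embedded in 0.7% low-melting agar, incubated 2 weeks with compound at 0.1 or 1 µM; colony number and colony size per well measured by automated image analysis; n = 3 per condition, SD, one-way ANOVA.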

OCI-AML-3 [8] = experiment: Antileukemic activity against human OCI-AML3 cells harboring NRAS-Q61L mutant xenografted in immunodeficient mouse assessed as tumor volume at 8 mg/kg/day, po qd administered on day 21 post implantation measured on […] (reference value: 100%); assay type: functional
CYP3A4 = CYP3A4 (Homo sapiens, UniProt P08684); experiment: Inhibition of CYP3A4 (unknown origin) assessed as activity remaining at 10 uM relative to control; assay type: ADME; conditions: read-out: Activity
BaF3 [9] = experiment: Induction of apoptosis in mouse BA/F3 cells expressing NRAS-G12D mutant assessed as decrease in bcl2 levels at 1 uM after 24 hrs by Western blot analysis; assay type: functional, cell-based
Method in brief: (§2)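 Cells treated 24 h with indicated concentrations (1 µM; 5 µM also used in Ba/F3-NRAS-G12D); cleaved PARP, cleaved caspase 3, bcl-2 and MCL1 detected by western blot with actin as loading control.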

Activated CDC42 kinase 1 = Activated CDC42 kinase 1 (Homo sapiens, UniProt Q07912); experiment: Inhibition of ACK1 (unknown origin) by radiometric biochemical kinase assay
[10] = Growth inhibition of parental mouse BA/F3 cells after 72 hrs by celltiter-glo assay; assay type: cell-based, BaF3
CYP1A2 = target: T2, CYP1A2 (Homo sapiens, UniProt P05177); experiment: Inhibition of CYP1A2 (unknown origin) assessed as activity remaining at 10 uM relative to control; assay type: ADME; conditions: read-out: Activity
T2 sequence (P05177 whole entry): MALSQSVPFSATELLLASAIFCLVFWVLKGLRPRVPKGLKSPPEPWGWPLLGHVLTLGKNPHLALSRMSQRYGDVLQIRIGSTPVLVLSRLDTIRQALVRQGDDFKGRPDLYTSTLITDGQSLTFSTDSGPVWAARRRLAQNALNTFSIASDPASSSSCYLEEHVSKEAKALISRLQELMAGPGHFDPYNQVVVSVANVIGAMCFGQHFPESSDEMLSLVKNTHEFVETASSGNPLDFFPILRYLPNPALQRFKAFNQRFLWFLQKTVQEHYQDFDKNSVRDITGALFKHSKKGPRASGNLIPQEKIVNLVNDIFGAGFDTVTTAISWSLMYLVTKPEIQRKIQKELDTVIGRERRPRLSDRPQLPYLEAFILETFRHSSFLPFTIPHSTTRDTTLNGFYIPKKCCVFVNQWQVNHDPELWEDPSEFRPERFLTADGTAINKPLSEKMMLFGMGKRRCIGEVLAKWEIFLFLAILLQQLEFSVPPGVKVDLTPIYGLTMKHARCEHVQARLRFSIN

CYP2C9 = CYP2C9 (Homo sapiens, UniProt P11712); experiment: Inhibition of CYP2C9 (unknown origin) assessed as activity remaining at 10 uM relative to control; assay type: ADME; conditions: read-out: Activity
OCI-AML-3 [11] = experiment: Growth inhibition of ACK1/GCK knockdown human OCI-AML3 cells harboring NRAS-Q61L mutant at 0.2 uM after 72 hrs by celltiter-glo assay; assay type: functional, cell-based
BaF3 [12] = experiment: Induction of apoptosis in mouse BA/F3 cells expressing NRAS-G12D mutant assessed as increase in cleaved PARP levels at 1 uM after 24 hrs by Western blot analysis; assay type: functional, cell-based; method in brief: as §2
OCI-AML-3 [13] = experiment: Growth inhibition of human OCI-AML3 cells harboring NRAS-Q61L mutant after 72 hrs by celltiter-glo assay; assay type: functional; conditions: OCI-AML-3, 72 h
BaF3 [14] = experiment: Induction of apoptosis in mouse BA/F3 cells expressing NRAS-G12D mutant assessed as decrease in MCL1 levels at 1 uM after 24 hrs by Western blot analysis; assay type: functional, cell-based; method in brief: as §2
BaF3 [15] = experiment: Antileukemic activity against mouse BA/F3 cells harboring NRAS-G12D mutant allografted in immunodeficient mouse assessed as median survival time at 8 mg/kg/day, po qd administered on day 6 post implantation (reference value: 23 days); assay type: functional
OCI-AML-3 [16] = experiment: Cell cycle arrest in human OCI-AML3 cells harboring NRAS Q61L mutant assessed as accumulation at G0/G1 phase at 1 uM after 24 hrs by propidium iodide staining based FACS analysis; assay type: functional
Method in brief: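 OCI-AML3 cells treated 24 h at indicated concentrations, including 1 µM; cell-cycle phase distribution measured by flow cytometry after propidium iodide staining.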

BaF3 [17] = experiment: Induction of apoptosis in mouse BA/F3 cells expressing NRAS-G12D mutant assessed as increase in cleaved caspase-3 levels at 1 uM after 24 hrs by Western blot analysis; assay type: functional, cell-based; method in brief: as §2
[18] = Metabolic stability in human liver microsomes assessed as compound remaining at 1 uM after 30 mins; assay type: ADME, microsome; conditions: read-out: Stability
Mus musculus = species on record: Mus musculus; experiment: Inhibition of ACK1/GCK in mouse BA/F3 cells assessed as reduction in NRAS-G12D mutant-mediated cell proliferation after 72 hrs by celltiter-glo assay; assay type: cell-based
OCI-AML-3 [19] = experiment: Inhibition of anchorage-independent cell growth in human OCI-AML3 cells harboring NRAS Q61L mutant assessed as reduction in colony number at 0.1 to 1 uM after 14 days by iodonitrotetrazolium chloride staining-based soft agar assay; assay type: functional; method in brief: as §1

Activated CDC42 kinase 1, sequence (Q07912 whole entry): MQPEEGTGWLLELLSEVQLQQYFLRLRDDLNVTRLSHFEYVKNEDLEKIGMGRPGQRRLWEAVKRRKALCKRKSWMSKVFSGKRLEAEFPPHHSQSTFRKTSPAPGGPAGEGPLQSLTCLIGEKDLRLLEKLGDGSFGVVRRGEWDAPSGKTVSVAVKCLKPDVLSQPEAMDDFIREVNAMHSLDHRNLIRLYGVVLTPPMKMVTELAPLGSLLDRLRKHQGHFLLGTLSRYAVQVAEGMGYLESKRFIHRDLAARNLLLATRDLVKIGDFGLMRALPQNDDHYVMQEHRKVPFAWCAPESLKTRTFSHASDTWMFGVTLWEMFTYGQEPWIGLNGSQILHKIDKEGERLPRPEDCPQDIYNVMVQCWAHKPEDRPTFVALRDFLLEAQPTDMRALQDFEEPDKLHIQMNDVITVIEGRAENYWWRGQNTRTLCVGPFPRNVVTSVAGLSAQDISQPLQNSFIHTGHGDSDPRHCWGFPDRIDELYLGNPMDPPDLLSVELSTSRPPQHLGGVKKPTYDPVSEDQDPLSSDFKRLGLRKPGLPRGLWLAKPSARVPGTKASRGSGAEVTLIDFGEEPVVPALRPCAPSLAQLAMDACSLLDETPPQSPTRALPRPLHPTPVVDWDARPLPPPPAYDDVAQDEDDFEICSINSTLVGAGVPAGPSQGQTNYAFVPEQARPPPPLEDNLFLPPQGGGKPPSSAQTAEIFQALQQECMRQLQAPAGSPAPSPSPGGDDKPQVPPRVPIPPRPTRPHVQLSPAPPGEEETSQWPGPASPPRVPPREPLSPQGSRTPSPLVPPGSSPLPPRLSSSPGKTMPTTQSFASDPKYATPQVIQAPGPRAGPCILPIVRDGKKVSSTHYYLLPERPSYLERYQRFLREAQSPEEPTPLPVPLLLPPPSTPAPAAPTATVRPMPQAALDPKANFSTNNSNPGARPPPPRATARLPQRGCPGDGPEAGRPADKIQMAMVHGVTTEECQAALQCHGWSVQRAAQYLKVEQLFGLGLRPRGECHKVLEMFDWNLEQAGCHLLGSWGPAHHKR
CYP3A4, sequence (P08684 whole entry): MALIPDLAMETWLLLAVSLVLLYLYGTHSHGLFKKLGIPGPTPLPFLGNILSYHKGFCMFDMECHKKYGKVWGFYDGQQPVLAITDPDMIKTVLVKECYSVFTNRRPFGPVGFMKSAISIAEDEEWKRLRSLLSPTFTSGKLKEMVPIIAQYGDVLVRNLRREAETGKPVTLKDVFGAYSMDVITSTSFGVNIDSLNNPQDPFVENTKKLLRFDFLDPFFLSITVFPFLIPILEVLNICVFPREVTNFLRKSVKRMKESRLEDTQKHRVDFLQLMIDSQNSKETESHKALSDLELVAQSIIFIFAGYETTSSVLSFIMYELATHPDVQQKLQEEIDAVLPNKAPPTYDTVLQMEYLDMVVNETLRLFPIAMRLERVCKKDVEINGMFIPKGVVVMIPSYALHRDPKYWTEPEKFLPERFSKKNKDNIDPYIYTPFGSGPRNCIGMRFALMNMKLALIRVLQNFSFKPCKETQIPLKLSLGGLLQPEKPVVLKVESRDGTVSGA
CYP2C9, sequence (P11712 whole entry): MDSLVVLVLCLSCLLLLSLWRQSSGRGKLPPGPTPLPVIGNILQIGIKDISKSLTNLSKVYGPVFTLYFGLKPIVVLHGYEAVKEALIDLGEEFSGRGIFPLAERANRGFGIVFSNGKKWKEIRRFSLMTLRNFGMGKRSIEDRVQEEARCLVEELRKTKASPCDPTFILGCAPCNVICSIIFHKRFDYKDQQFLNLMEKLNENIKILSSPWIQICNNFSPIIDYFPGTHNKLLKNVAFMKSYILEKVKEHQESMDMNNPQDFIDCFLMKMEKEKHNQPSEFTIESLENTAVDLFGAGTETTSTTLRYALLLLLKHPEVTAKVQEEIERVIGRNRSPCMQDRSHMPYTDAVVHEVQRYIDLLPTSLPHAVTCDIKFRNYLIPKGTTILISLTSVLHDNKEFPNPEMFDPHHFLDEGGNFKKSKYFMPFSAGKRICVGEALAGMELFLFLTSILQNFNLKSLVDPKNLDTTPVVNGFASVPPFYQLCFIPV
CYP2D6, sequence (P10635 whole entry): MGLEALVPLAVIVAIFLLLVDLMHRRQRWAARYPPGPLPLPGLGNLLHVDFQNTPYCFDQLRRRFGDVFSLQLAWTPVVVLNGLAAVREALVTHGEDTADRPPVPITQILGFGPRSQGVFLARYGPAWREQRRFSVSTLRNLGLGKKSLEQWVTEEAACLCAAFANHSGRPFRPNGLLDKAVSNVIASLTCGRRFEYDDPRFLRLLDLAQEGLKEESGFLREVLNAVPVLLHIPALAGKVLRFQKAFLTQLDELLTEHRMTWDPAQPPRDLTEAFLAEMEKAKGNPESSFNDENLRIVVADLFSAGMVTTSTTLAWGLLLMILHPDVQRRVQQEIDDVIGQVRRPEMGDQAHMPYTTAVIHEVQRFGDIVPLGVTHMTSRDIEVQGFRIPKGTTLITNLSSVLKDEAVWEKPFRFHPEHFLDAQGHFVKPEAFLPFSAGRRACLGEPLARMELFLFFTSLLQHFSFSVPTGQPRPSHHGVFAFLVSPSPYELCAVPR

In the case of `Cc1ccc(Nc2ncc3c(n2)N(C)C(=O)N(c2cc(NC(=O)c4cccc(C(F)(F)F)c4)ccc2C)C3)cn1`, the Activity (BaF3 [1]) is reported as “Active”, the remaining at 0.5 h, 1 µM [2] is reported as 84.8% and the remaining at 0.5 h, 1 µM [3] is reported as 80.5%. It also gave a remaining at 0.5 h, 1 µM [4] of 55.3%, an activity at 10 µM (CYP2D6) of 68.4% and an IC50 [5] of 8 nM. For the same molecule, the GI50 at 72 h [6] was 4380 nM, the “growth inhibition (GI)” value (OCI-AML-3 [7]) was “Active” and the Activity (OCI-AML-3 [8]) was 53.8%. The activity at 10 µM (CYP3A4) was over 100%, the Activity (BaF3 [9]) was “Active” and the IC50 (Activated CDC42 kinase 1) was 25 nM. For the same molecule, the GI50 at 72 h [10] was 1030 nM, the activity at 10 µM (CYP1A2) was 93.2% and the activity at 10 µM (CYP2C9) was 27%. The “growth inhibition (GI)” value (OCI-AML-3 [11]) was “Active”, the Activity (BaF3 [12]) was “Active” and the GI50 (OCI-AML-3 [13]) was 219 nM. For the same molecule, the Activity (BaF3 [14]) was “Active”, the MSD (BaF3 [15]) was 31 days and the Activity (OCI-AML-3 [16]) was “Active”. The Activity (BaF3 [17]) was “Active”, the remaining at 0.5 h, 1 µM [18] was 78.6% and the GI50 (Mus musculus) was 81 nM. For the same molecule, the “growth inhibition (GI)” value (OCI-AML-3 [19]) was “Active”.
